From PubChem BioAssay
Rows were chosen to be rich in hits. Some 2.3% of all compounds tested hit in one or more screens of this group.
TRPC4 agonist = opens the mouse TRPC4 cation channel; Q9QUQ5; HEK293 TRPC4beta/mu-opioid, Fluo4 calcium fluorescence; stronger effect = higher value; B-score at 10 µM; 310,000 compounds, 0.49% hits;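 active means B-score above 5 SD of library B-scores, and initial fluorescence ratio not above library mean plus 5 SD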;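 further: positive B-score marks a calcium rise read as TRPC4 activation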
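Material: TRPC4beta and mu-opioid receptor HEK293 stable cells | Incubation: 45 min room-temperature Fluo4 loading, 110 s read | Detection: Kinetic Fluo4 calcium fluorescence | Measure: Integrated baseline-normalised fluorescence ratio, converted to per-well B score | Benchmarks: Low control buffer alone, high control maximal DAMGO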
TRPC6 activator = activates the mouse TRPC6 cation channel | HEK293-TRPC6 membrane potential dye fluorescence; stronger effect = higher value | B-score at 10 µM | 310,000 compounds, 0.13% hits | AID 2550;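 active means B-score of the integrated fluorescence ratio above library mean plus 3 SD, and starting fluorescence ratio within library mean plus 5 SD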;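 further: higher score means more depolarization so channel activation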
Target sequence (Q61143 whole entry, looked up): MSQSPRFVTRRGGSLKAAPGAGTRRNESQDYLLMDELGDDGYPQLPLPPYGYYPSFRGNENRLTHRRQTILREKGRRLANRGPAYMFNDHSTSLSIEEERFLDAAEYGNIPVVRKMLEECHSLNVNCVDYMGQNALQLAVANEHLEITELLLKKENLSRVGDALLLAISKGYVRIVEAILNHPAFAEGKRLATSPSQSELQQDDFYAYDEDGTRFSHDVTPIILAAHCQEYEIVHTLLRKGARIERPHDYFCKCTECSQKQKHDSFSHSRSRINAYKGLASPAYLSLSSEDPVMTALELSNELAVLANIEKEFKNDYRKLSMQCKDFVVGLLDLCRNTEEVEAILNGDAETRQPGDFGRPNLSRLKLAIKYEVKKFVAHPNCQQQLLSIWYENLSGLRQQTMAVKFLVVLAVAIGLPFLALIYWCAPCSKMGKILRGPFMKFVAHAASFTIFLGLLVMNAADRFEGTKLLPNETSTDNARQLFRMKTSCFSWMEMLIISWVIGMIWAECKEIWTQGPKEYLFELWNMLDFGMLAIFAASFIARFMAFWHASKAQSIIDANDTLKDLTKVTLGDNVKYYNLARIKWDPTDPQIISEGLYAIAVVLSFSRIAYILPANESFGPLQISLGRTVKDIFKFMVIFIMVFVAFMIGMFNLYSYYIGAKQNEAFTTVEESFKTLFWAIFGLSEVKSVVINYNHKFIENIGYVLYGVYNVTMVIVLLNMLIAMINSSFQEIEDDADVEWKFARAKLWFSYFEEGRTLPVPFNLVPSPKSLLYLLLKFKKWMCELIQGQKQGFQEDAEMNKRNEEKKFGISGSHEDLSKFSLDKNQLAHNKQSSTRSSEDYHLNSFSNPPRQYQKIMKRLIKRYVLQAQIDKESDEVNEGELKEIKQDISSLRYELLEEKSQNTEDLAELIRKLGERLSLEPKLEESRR
TRPC6 inh = blocks the mouse TRPC6 cation channel; Q61143; HEK293-TRPC6, membrane potential dye, ACh-evoked depolarization; stronger effect = lower value; B-score at 10 µM; 310,000 compounds, 1.1% hits; AID 2553;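 active means B-score under library mean minus 3 SD, initial fluorescence not abnormally high, positive integrated signal ratio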;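 further: B-score derived from integrated fluorescence ratio over the kinetic read; more negative B-score means stronger inhibition of depolarization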
TRPC4 potent = TRPC4 (mouse) allosteric potentiation | 310,000 compounds, 0.42% hits | HEK293 TRPC4beta/mu-opioid, DAMGO EC20, Fluo-4 Ca2+ flux; stronger effect = higher value | B-score at 10 µM | Q9QUQ5 | AID 2227;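 active means B-score of calcium response area above 5 SD of library B-scores, with initial fluorescence ratio within 5 SD of library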
TRPC4 inh = TRPC4 (mouse) channel inhibition | Q9QUQ5 | HEK293 TRPC4beta/mu-opioid, DAMGO-evoked Fluo4 calcium flux; stronger effect = lower value | B-score at 10 µM | 300,000 compounds, 0.39% hits | AID 2247;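 active means B-score over 3 SD under the library average, no early fluorescence shift, positive overall ratio signal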
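Assay system: Stable TRPC4beta/mu-opioid receptor HEK293 cells | Reagent: DAMGO in two steps, submaximal then maximal | Compound dosing: Single concentration per test compound | Signal: Fluo4 Ca2+ flux fluorescence | Evaluation: Per-well B score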
TRPC4 spec 2 = second check of whether TRPC6 inhibitors also affect mouse TRPC4 | shares compounds with TRPC6 inh | HEK293 TRPC4/MOR, membrane potential dye fluorescence; channel activated by saturating DAMGO dose | inhibition, % at 10 µM | 920 compounds, 42% hits | AID 2776;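 active means compounds whose fluorescence signal differed from control wells by over 3 SD, either direction, in both duplicate plates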
TRPC4 spec = mouse TRPC4 off-target activity of TRPC6 inhibitors; shares compounds with TRPC6 inh; HEK293 TRPC4/mu-opioid, membrane potential fluorescence; activity change, negative = inhibition, % at 10 µM; 920 compounds, 61% hits; AID 2777;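 active means rise or fall in signal beyond 3 SD of buffer-only wells in both replicate plates, either sign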;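 further: integrated kinetic ratio of fluorescence range over baseline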
HEK293 MPD ctr 2-1 = second counter-screen for TRPC6 inhibitors: parental HEK293 cells. shares compounds with TRPC6 inh. parental HEK293 membrane potential dye fluorescence; maximal acetylcholine challenge after compound addition. signal change vs control, % at 10 µM. 920 compounds, 31% hits;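 active means membrane potential signal moving either way by over 3 SD of the maximum-effect control, in both duplicate plates, meaning non-specific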
HEK293 MPD ctr-1 = counter-screen for TRPC6 inhibitors: effect in parental HEK293 cells; shares compounds with TRPC6 inh; parental HEK293 membrane potential dye fluorescence; membrane potential signal change, % at 10 µM; 920 compounds, 60% hits; AID 2780;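 active means membrane potential signal shifting up or down by more than 3 SD of buffer-only wells, on both duplicate plates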
HEK293 MPD ctr-2 = parental HEK293 nonspecific activity of TRPC6 modulators | shares compounds with TRPC6 inh | membrane potential dye fluorescence | membrane potential signal change, % at 10 µM | 2,400 compounds, 51% hits;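 active means membrane potential signal moves up or down beyond 5 SD from buffer-only wells, on both duplicate plates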
HEK293 MPD ctr 2-2 = second counter-screen for TRPC6 modulators: effect in parental HEK293 cells; shares compounds with TRPC6 inh; membrane potential dye fluorescence; after compound, maximal acetylcholine stimulation; inhibition, % at 10 µM; 2,400 compounds, 14% hits;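 active means membrane potential signal drops by more than 5 SD from the mean control signal, in both duplicate plates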
TRPC4 ctr mod = selectivity of TRPC6 modulators against mouse TRPC4; HEK293 TRPC4/mu-opioid, membrane potential fluorescence; shares compounds with TRPC6 inh; percent change from control (negative = decrease, positive = increase), % at 10 µM; 2,400 compounds, 69% hits;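 active means membrane potential signal moved up or down beyond 5 SD of buffer control wells, in both duplicate plates, actives on both sides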
TRPC4/MOR inh 2 = second selectivity test of TRPC6 modulators against mouse TRPC4 | shares compounds with TRPC6 inh | HEK293 TRPC4/mu-opioid, membrane potential dye fluorescence; stimulated with maximal-effect DAMGO | inhibition, % at 10 µM | 2,400 compounds, 55% hits | AID 488928;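 active means drop in membrane potential signal beyond 5 SD of the control wells in both duplicate plates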;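 further: TRPC4 counter screen for TRPC6 hits run under conditions tuned for TRPC6 not TRPC4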
TRPC6 inh conf = mouse TRPC6 inhibitor confirmation. AID 488960. HEK293-TRPC6, membrane potential dye, ACh-evoked depolarization. shares compounds with TRPC6 inh. 3,300 compounds, 43% hits. inhibition, % at 10 µM;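 active means fluorescence ratio falls more than 5 SD below the full-stimulation control mean, in both duplicate runs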;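 further: integrated fluorescence ratio of peak minus minimum over baseline after agonist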
TRPC6 act conf = mouse TRPC6 activator confirmation. shares compounds with TRPC6 inh. HEK293-TRPC6 membrane potential dye fluorescence, FDSS. activation, % at 10 µM. 2,800 compounds, 11% hits. AID 488961;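 active means ratio signal rise beyond 5 SD above unstimulated control wells' mean, seen in both duplicate runs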
Hits are given with their value; . = inactive; / = no result shown; + = active, no number.

SMILES	TRPC4 agonist	TRPC6 activator	TRPC6 inh	TRPC4 potent	TRPC4 inh	HEK293 MPD ctr-2	HEK293 MPD ctr 2-2	TRPC4 ctr mod	TRPC4/MOR inh 2	TRPC6 inh conf	TRPC6 act conf	others
COc1ccc(C(=O)Nc2ccccc2C(=O)N2CCCCC2C)cc1 (stereo not given)	.	.	.	.	.	/	/	/	/	/	/
N#CCCn1cc(C(=O)N2CCOCC2)c(-c2ccc3c(c2)OCCO3)n1	.	.	.	.	.	/	/	/	/	/	/
CCOC(=O)c1ccc(/C=C2/C=C(c3ccccc3)N(c3ccc(Cl)c(C(=O)O)c3)C2=O)cc1	72	36	.	.	.	+	.	377.0%	.	.	686.0%
Nc1ccccc1Nc1cc(-c2ccccc2)nn1-c1cccc(Cl)c1	.	.	-5.6	.	.	.	.	.	30%	.	.
CN1CCN(C2Cc3cc(F)ccc3Sc3ccc(Cl)cc32)CC1 (stereo not given)	.	.	-5.3	.	.	.	.	21%	47%	48%	/
COc1ccc(-c2coc3cc(OC)cc(O)c3c2=O)cc1	.	.	-8.63	.	.	.	.	.	.	.	.
COc1ccc(C2CC2/C(=N/O)c2ccccn2)cc1 (stereo not given)	.	.	.	.	.	/	/	/	/	/	/
CC(C)=Cc1oc2ccc([N+](=O)[O-])cc2c1N1CCOCC1	.	.	.	.	.	/	/	/	/	/	/
Cc1ccc(N/C(N)=N/c2nc(C)cc(N3CCCCC3)n2)c(C)c1	.	.	-8.95	.	.	339.0%	.	74.5%	66.0%	82.5%	/
CCC(C)(C)n1nnnc1C(c1ccc(F)cc1)N1CCN(C(=O)c2ccco2)CC1 (stereo not given)	.	.	-5.5	.	.	124%	.	28%	34%	.	/
N#CC(c1ccc(F)cc1)c1ccc(C(=O)c2ccc(F)cc2)cc1 (stereo not given)	.	.	-7.37	.	.	/	/	/	/	.	.	TRPC4 spec 2=.;TRPC4 spec=.;HEK293 MPD ctr 2-1=.;HEK293 MPD ctr-1=.
Cc1c(C(=O)C(=O)N2CCN(Cc3ccc4c(c3)OCO4)CC2)c2ccccc2n1C	.	.	.	.	.	/	/	/	/	/	/
CC(Nc1cc(N2CCNCC2)ccc1[N+](=O)[O-])c1ccccc1 (stereo not given)	75	.	-7.1	.	.	/	/	/	/	.	.	TRPC4 spec 2=72%;TRPC4 spec=.;HEK293 MPD ctr 2-1=.;HEK293 MPD ctr-1=-182%
CCn1nc(C(=O)Nc2cc(Cl)ccc2-n2cncn2)c2ccccc2c1=O	.	.	.	.	.	/	/	/	/	/	/
Oc1ccccc1Nc1nc(NCc2ccco2)c2ccccc2n1	.	.	-8.5	.	-6	/	/	/	/	.	.	TRPC4 spec 2=74%;TRPC4 spec=.;HEK293 MPD ctr 2-1=.;HEK293 MPD ctr-1=.
CC(=O)NC(CC(=O)OCC(=O)N1CCc2ccccc21)c1ccccc1 (stereo not given)	.	.	.	.	.	/	/	/	/	/	/
CCOC(=O)c1[nH]n(-c2ccc(Cl)cc2)c(=O)c1C	.	.	-7.77	.	.	/	/	/	/	.	.	TRPC4 spec 2=.;TRPC4 spec=.;HEK293 MPD ctr 2-1=.;HEK293 MPD ctr-1=.
Fc1ccc(CN2CCCCCCC2)cc1	.	.	.	.	.	/	/	/	/	/	/
O=[N+]([O-])c1ccc(S(=O)(=O)Nc2nc3ccccc3nc2Nc2ccccc2)cc1	.	.	.	.	.	/	/	/	/	/	/
OC(CCN1CCCC1)(c1ccccc1)C1CCCCC1 (stereo not given)	.	.	-8.2	.	.	/	/	/	/	79%	/	TRPC4 spec 2=.;TRPC4 spec=24%;HEK293 MPD ctr 2-1=-14%;HEK293 MPD ctr-1=15%
COC(=O)c1cc(S(=O)(=O)NCCN2CCN(c3ccccc3F)CC2)c[nH]1	.	.	.	.	.	/	/	/	/	/	/
Cc1c(C)n(C)c2ccc(C(=O)N3CCN(c4ccccn4)CC3)cc12	.	.	.	.	.	/	/	/	/	/	/
CCN1CCN(C(=O)c2ccc3c(c2)c(C)c(C)n3Cc2ccccc2)CC1	.	.	.	.	.	/	/	/	/	/	/
CCOc1ccccc1C(C(=O)NC1CCCC1)N(Cc1ccco1)C(=O)CNC(=O)c1ccco1 (stereo not given)	.	14	.	.	.	350%	90%	78%	.	/	150%
COc1ccc(OC)c2c(C)cc(N3CCCN(C)CC3)nc12	.	.	-11	.	.	-246%	74%	-40%	69%	68%	.
SMILES	TRPC4 agonist	TRPC6 activator	TRPC6 inh	TRPC4 potent	TRPC4 inh	HEK293 MPD ctr-2	HEK293 MPD ctr 2-2	TRPC4 ctr mod	TRPC4/MOR inh 2	TRPC6 inh conf	TRPC6 act conf	others
Cc1cc(Nc2cccc([N+](=O)[O-])c2)c2cccc(C)c2n1	.	.	-6.8	.	.	/	/	/	/	.	.	TRPC4 spec 2=62%;TRPC4 spec=-24%;HEK293 MPD ctr 2-1=43%;HEK293 MPD ctr-1=-444%
Cc1nnc(SCCn2c(N3CCN(C)CC3)nc3c2c(=O)[nH]c(=O)n3C)s1	.	.	-10	.	.	/	/	/	/	69%	.	TRPC4 spec 2=74%;TRPC4 spec=-36%;HEK293 MPD ctr 2-1=.;HEK293 MPD ctr-1=-592%
COc1ccc(CN2CCNC(=O)C2CC(=O)N(C)Cc2ccon2)c(F)c1 (stereo not given)	.	.	.	.	.	/	/	/	/	/	/
COc1ccc(Nc2ccc(S(=O)(=O)N3CCCCC3)cc2[N+](=O)[O-])cc1	.	.	-5.3	26	.	.	.	.	.	.	.
Cc1ccc(C(=O)OCCN(C)Cc2ccccc2)cc1	.	.	.	.	.	/	/	/	/	/	/
C=CCN(C(=O)CC(NC(C)=O)c1ccccc1)c1nc(-c2ccc(S(C)(=O)=O)cc2)cs1 (stereo not given)	.	.	-6.5	.	.	.	.	.	.	.	.
CCOC(=O)Nc1ccc2c(c1)N(CCCN(C)C)c1ccccc1CC2	.	.	-7.8	.	.	/	/	/	/	51%	.	TRPC4 spec 2=.;TRPC4 spec=.;HEK293 MPD ctr 2-1=.;HEK293 MPD ctr-1=.
